Assay results as given in BindingDB's records for doi:10.1016/j.ejmech.2011.10.030 (Helwan University, 2011).
pKi: −log10 of the molar value.

target: Beta-lactamase (Pseudomonas aeruginosa, UniProt Q79MP6); assay: Competitive inhibition of Pseudomonas aeruginosa metallo-beta-lactamase IMP-1 expressed in Escherichia coli BL21(DE3) using CENTA as substrate by spectrophotometric analysis
Method in brief: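 IMP-1 lacking the first 21 signal-peptide residues, recombinantly expressed and purified, at 2 nM final. Buffer was 50 mM HEPES, 0.1 M NaCl, 100 µM ZnCl2, pH 7.0, with BSA at 20 µg/mL final. CENTA was varied from 5 to 70 µM final at three inhibitor concentrations. […] was read at 405 nm on a plate reader, and data were fitted by non-linear regression.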

Beta-lactamase, sequence (Q79MP6 whole entry): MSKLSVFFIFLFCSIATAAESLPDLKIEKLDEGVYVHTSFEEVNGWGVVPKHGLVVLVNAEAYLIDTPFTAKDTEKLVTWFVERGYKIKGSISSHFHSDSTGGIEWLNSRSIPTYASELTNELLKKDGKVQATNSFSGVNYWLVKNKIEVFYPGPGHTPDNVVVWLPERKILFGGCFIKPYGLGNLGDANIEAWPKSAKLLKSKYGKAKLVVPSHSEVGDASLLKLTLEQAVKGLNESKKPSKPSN

| SMILES | pKi |
| --- | --- |
| Cc1ccc(-n2c(-c3ccccc3)c(-c3ccccc3)c3c(Cl)ncnc32)cc1 | 4.72 |
| COc1ccc(-n2c3c(c(-c4ccccc4)c2-c2ccccc2)C(=C(C#N)C#N)NC=N3)cc1 | 4.54 |
| Cc1ccc(-n2c(-c3ccccc3)c(-c3ccccc3)c3c(N/N=C/c4ccccc4)ncnc32)cc1 | 4.74 |
| COc1ccc(-n2c(-c3ccccc3)c(-c3ccccc3)c3c(Cl)ncnc32)cc1 | 4.92 |
| Cc1ccc(-n2cc(-c3ccccc3)c3c(Cl)ncnc32)cc1 | 4.48 |
| Cc1ccc(-n2c(-c3ccccc3)c(-c3ccccc3)c3c2ncn2c(=S)[nH]nc32)cc1 | 4.82 |
